Results published in ChEMBL document CHEMBL1926565, “Synthesis, antiproliferative activities and telomerase inhibition evaluation of novel asymmetrical 1,2-disubstituted amidoanthraquinone derivatives” (Eur J Med Chem, 2012).

Columns and labels:
[1] = Cytotoxicity against human Hs 578T cells assessed as cellular growth at 10 uM; assay type: functional
How it was run: (§1)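 Single-dose screen run by the NCI across its 60-human-tumour-cell-line panel; growth recorded for each cell line.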

MDA-MB-435 = test: Cytotoxicity against human MDA-MB-435 cells assessed as cellular growth at 10 uM; assay type: functional; how it was run: as §1
SNB-19 = test: Cytotoxicity against human SNB19 cells assessed as cellular growth at 10 uM; assay type: functional
UACC-257 = test: Cytotoxicity against human UACC257 cells assessed as cellular growth at 10 uM; assay type: functional
M14 = test: Cytotoxicity against human M14 cells assessed as cellular growth at 10 uM; assay type: functional; how it was run: as §1
SF-539 = test: Cytotoxicity against human SF539 cells assessed as cellular growth at 10 uM; assay type: functional; how it was run: as §1
HCC 2998 = test: Cytotoxicity against human HCC2998 cells assessed as cellular growth at 10 uM; assay type: functional; how it was run: as §1
HOP-62 = test: Cytotoxicity against human HOP62 cells assessed as cellular growth at 10 uM; assay type: functional; how it was run: as §1
SK-MEL-5 = test: Cytotoxicity against human SK-MEL-5 cells assessed as cellular growth at 10 uM; assay type: functional
SNB-75 = test: Cytotoxicity against human SNB75 cells assessed as cellular growth at 10 uM; assay type: functional
MDA-MB-231 = test: Cytotoxicity against human MDA-MB-231 cells assessed as cellular growth at 10 uM; assay type: functional; how it was run: as §1
SW-620 = test: Cytotoxicity against human SW620 cells assessed as cellular growth at 10 uM; assay type: functional
[2] = molecular target: Telomerase reverse transcriptase (Homo sapiens) (UniProt O14746); test: Residual activity of human TERT in H1299 cells at 100 uM after 24 hrs by SEAP reporter gene assay
Chain of Telomerase reverse transcriptase (Homo sapiens) (O14746 whole entry): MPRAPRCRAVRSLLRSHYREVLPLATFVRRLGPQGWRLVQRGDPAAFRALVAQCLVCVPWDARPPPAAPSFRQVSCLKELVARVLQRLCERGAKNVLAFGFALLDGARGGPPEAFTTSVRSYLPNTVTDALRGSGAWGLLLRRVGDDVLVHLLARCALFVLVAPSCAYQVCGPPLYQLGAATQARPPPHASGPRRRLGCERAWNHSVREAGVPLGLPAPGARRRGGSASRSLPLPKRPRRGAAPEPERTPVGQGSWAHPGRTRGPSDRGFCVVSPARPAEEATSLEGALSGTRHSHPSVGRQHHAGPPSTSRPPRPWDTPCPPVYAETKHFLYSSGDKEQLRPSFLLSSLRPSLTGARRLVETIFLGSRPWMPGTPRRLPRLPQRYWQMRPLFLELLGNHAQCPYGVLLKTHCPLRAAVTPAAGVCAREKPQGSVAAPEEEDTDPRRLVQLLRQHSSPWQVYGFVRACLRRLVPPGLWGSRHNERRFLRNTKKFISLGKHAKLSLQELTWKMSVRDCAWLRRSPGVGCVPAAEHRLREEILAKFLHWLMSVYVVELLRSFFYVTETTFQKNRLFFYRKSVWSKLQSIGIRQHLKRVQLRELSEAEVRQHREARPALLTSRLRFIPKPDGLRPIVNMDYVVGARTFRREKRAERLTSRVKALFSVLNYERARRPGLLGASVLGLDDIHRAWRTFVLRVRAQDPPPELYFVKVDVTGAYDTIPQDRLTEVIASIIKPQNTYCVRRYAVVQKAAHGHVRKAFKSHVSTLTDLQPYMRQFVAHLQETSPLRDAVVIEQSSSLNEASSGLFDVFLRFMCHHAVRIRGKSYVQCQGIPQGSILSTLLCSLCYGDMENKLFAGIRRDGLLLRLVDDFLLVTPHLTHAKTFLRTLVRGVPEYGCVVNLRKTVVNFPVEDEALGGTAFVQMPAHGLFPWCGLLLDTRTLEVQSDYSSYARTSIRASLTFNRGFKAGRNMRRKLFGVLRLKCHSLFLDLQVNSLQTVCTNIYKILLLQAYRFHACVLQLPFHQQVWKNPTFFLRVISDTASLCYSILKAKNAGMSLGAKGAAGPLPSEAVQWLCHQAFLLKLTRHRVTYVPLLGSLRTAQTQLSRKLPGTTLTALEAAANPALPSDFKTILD

HCT-15 = test: Cytotoxicity against human HCT15 cells assessed as cellular growth at 10 uM; assay type: functional; how it was run: as §1
HL-60(TB) = test: Cytotoxicity against human HL-60(TB) cells assessed as cellular growth at 10 uM; assay type: functional; how it was run: as §1
A549 = test: Cytotoxicity against human A549 cells assessed as cellular growth at 10 uM; assay type: functional; how it was run: as §1
NCI-H460 = test: Cytotoxicity against human NCI-H460 cells assessed as cellular growth at 10 uM; assay type: functional; how it was run: as §1
COLO 205 = test: Cytotoxicity against human COLO205 cells assessed as cellular growth at 10 uM; assay type: functional; how it was run: as §1
NCI-H226 = test: Cytotoxicity against human NCI-H226 cells assessed as cellular growth at 10 uM; assay type: functional; how it was run: as §1
EKVX = test: Cytotoxicity against human EKVX cells assessed as cellular growth at 10 uM; assay type: functional; how it was run: as §1
NCI-H322M = test: Cytotoxicity against human NCI-H322M cells assessed as cellular growth at 10 uM; assay type: functional; how it was run: as §1
RXF 393 = test: Cytotoxicity against human RXF393 cells assessed as cellular growth at 10 uM; assay type: functional; how it was run: as §1
[3] = Growth of human H1299 cells at 1 uM after 48 hrs by MTT assay; conditions: NCI-H1299, 48 h
[4] = Growth of human H1299 cells at 100 uM 48 hrs by MTT assay; conditions: NCI-H1299, 48 h
DU-145 = test: Cytotoxicity against human DU145 cells assessed as cellular growth at 10 uM; assay type: functional; how it was run: as §1
PC-3 = test: Cytotoxicity against human PC3 cells after 48 hrs by SRB assay; assay type: functional, cell-based; conditions: PC-3, 48 h
How it was run: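 PC-3 cells grown in RPMI1640 with 10% FBS at 37 °C, 5% CO₂. Seeded in medium with 5% FBS; after 24 h, one plate fixed with 10% TCA as T₀. Compound or 0.1% DMSO vehicle added for 48 h, then TCA fixation and 0.4% SRB in 1% acetic acid. Dye solubilized in 10 mM Trizma base, absorbance read at 515 nm. IC50 is the concentration giving 50% reduction of the protein gain in controls.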

SR = test: Cytotoxicity against human SR cells assessed as cellular growth at 10 uM; assay type: functional
KM12 = test: Cytotoxicity against human KM12 cells assessed as cellular growth at 10 uM; assay type: functional; how it was run: as §1
NCI-H23 = test: Cytotoxicity against human NCI-H23 cells assessed as cellular growth at 10 uM; assay type: functional; how it was run: as §1
CAKI-1 = test: Cytotoxicity against human Caki1 cells assessed as cellular growth at 10 uM; assay type: functional; how it was run: as §1
UO-31 = test: Cytotoxicity against human UO31 cells assessed as cellular growth at 10 uM; assay type: functional
HOP-92 = test: Cytotoxicity against human HOP92 cells assessed as cellular growth at 10 uM; assay type: functional; how it was run: as §1
OVCAR-8 = test: Cytotoxicity against human OVCAR8 cells assessed as cellular growth at 10 uM; assay type: functional; how it was run: as §1
UACC-62 = test: Cytotoxicity against human UACC62 cells assessed as cellular growth at 10 uM; assay type: functional
SK-OV-3 = test: Cytotoxicity against human SKOV3 cells assessed as cellular growth at 10 uM; assay type: functional
OVCAR-3 = test: Cytotoxicity against human OVCAR3 cells assessed as cellular growth at 10 uM; assay type: functional; how it was run: as §1
MDA-MB-468 = test: Cytotoxicity against human MDA-MB-468 cells assessed as cellular growth at 10 uM; assay type: functional; how it was run: as §1
MCF7 = test: Cytotoxicity against human MCF7 cells assessed as cellular growth at 10 uM; assay type: functional; how it was run: as §1
OVCAR-5 = test: Cytotoxicity against human OVCAR5 cells assessed as cellular growth at 10 uM; assay type: functional; how it was run: as §1
U-251 = test: Cytotoxicity against human U251 cells assessed as cellular growth at 10 uM; assay type: functional
NCI/ADR-RES = test: Cytotoxicity against human NCI/ADR-RES cells assessed as cellular growth at 10 uM; assay type: functional; how it was run: as §1
HCT-116 = test: Cytotoxicity against human HCT116 cells assessed as cellular growth at 10 uM; assay type: functional; how it was run: as §1
IGROV-1 = test: Cytotoxicity against human IGROV1 cells assessed as cellular growth at 10 uM; assay type: functional; how it was run: as §1
CCRF-CEM = test: Cytotoxicity against human CCRF-CEM cells assessed as cellular growth at 10 uM; assay type: functional; how it was run: as §1
ACHN = test: Cytotoxicity against human ACHN cells assessed as cellular growth at 10 uM; assay type: functional; how it was run: as §1
SF-295 = test: Cytotoxicity against human SF295 cells assessed as cellular growth at 10 uM; assay type: functional; how it was run: as §1
LOX IMVI = test: Cytotoxicity against human LOXIMVI cells assessed as cellular growth at 10 uM; assay type: functional; how it was run: as §1
OVCAR-4 = test: Cytotoxicity against human OVCAR4 cells assessed as cellular growth at 10 uM; assay type: functional; how it was run: as §1
[5] = molecular target: Telomerase reverse transcriptase (Homo sapiens) (UniProt O14746); test: Residual activity of human TERT in H1299 cells at 10 uM after 24 hrs by SEAP reporter gene assay
[6] = Growth of human H1299 cells at 10 uM after 48 hrs by MTT assay; conditions: NCI-H1299, 48 h
Malme-3M = test: Cytotoxicity against human MALME-3M cells assessed as cellular growth at 10 uM; assay type: functional; how it was run: as §1

For Cc1ccc(C(=O)Nc2c(NC(=O)CN3CCN(C)CC3)ccc3c2C(=O)c2ccccc2C3=O)cc1, the Activity [1] was 87.29%, the Activity (MDA-MB-435) was 11.15% and the Activity (SNB-19) was 68.75%. It also gave an Activity (UACC-257) of -50.95%, an Activity (M14) of -60.04% and an Activity (SF-539) of 62.68%. It also gave an Activity (HCC 2998) of 28.97%, an Activity (HOP-62) of 75.21% and an Activity (SK-MEL-5) of 41.3%. For the same molecule, the Activity (SNB-75) was 82.17%, the Activity (MDA-MB-231) was 37% and the Activity (SW-620) was 39.17%. The residual activity [2] was 8%, the Activity (HCT-15) was 27.47% and the Activity (HL-60(TB)) was -8.54%. For the same molecule, the Activity (A549) was 83.89%, the Activity (NCI-H460) was 37.47% and the Activity (COLO 205) was 2.29%. For the same molecule, the Activity (NCI-H226) was 93.87%, the Activity (EKVX) was 78.07% and the Activity (NCI-H322M) was 72.6%. For the same molecule, the Activity (RXF 393) was 68.84%, the growth, % of control at 1 µM [3] was 77% and the growth, % of control at 100 µM [4] was 3%. For the same molecule, the Activity (DU-145) was 82.12%, the IC50 (PC-3) was 3.46 µM and the Activity (SR) was -43.7%. For the same molecule, the Activity (KM12) was 44.05%, the Activity (NCI-H23) was 89.52% and the Activity (CAKI-1) was 69.76%. The Activity (UO-31) was 70.66%, the Activity (HOP-92) was 90.68% and the Activity (OVCAR-8) was 46.43%. The Activity (UACC-62) was -20.65%, the Activity (SK-OV-3) was 108.91% and the Activity (OVCAR-3) was -6.15%. For the same molecule, the Activity (MDA-MB-468) was 7.43%, the Activity (MCF7) was 31.79% and the Activity (OVCAR-5) was 106.66%. The Activity (U-251) was 22.38%, the Activity (NCI/ADR-RES) was 66.74% and the Activity (HCT-116) was 8.37%. For the same molecule, the Activity (IGROV-1) was 112.2%, the Activity (CCRF-CEM) was 61.06% and the Activity (ACHN) was 49.87%. It also gave an Activity (SF-295) of 89.86%, an Activity (LOX IMVI) of 1.24% and an Activity (OVCAR-4) of 57.11%. The residual activity [5] was 29%, the growth, % of control at 10 µM [6] was 13% and the Activity (Malme-3M) was 10.84%.

For Cc1ccc(C(=O)Nc2ccc3c(c2NC(=O)c2ccc(C)cc2)C(=O)c2ccccc2C3=O)cc1, the Activity [1] was 105.96%, the Activity (SNB-19) was 103.91% and the Activity (UACC-257) was 98.46%. It also gave an Activity (M14) of 91.57%, an Activity (SF-539) of 97.26% and an Activity (HCC 2998) of 84.68%. It also gave an Activity (HOP-62) of 105.23%, an Activity (SK-MEL-5) of 94.04% and an Activity (SNB-75) of 102.26%. The Activity (MDA-MB-231) was 93.29%, the Activity (SW-620) was 93.79% and the residual activity [2] was 30%. For the same molecule, the Activity (HCT-15) was 102.44%, the Activity (HL-60(TB)) was 73.11% and the Activity (A549) was 90.46%. For the same molecule, the Activity (NCI-H460) was 88.62%, the Activity (COLO 205) was 108.57% and the Activity (NCI-H226) was 91.14%. It also gave an Activity (NCI-H322M) of 97.74%, an Activity (RXF 393) of 88.25% and a growth, % of control at 1 µM [3] of 100%. It also gave a growth, % of control at 100 µM [4] of 62%, an Activity (DU-145) of 95.93% and an IC50 (PC-3) of 3.16 µM. The Activity (SR) was 87.69%, the Activity (KM12) was 94.21% and the Activity (NCI-H23) was 90.57%. It also gave an Activity (CAKI-1) of 94.89%, an Activity (UO-31) of 66.54% and an Activity (HOP-92) of 91.21%. For the same molecule, the Activity (OVCAR-8) was 85.43%, the Activity (UACC-62) was 87.5% and the Activity (SK-OV-3) was 109.62%. The Activity (OVCAR-3) was 97.9%, the Activity (MDA-MB-468) was 104.17% and the Activity (MCF7) was 71.71%. It also gave an Activity (OVCAR-5) of 110.18%, an Activity (U-251) of 91.73% and an Activity (HCT-116) of 78.55%. For the same molecule, the Activity (IGROV-1) was 78.71%, the Activity (CCRF-CEM) was 79.02% and the Activity (ACHN) was 112.43%. It also gave an Activity (SF-295) of 110.81%, an Activity (LOX IMVI) of 84.41% and an Activity (OVCAR-4) of 104.32%. The residual activity [5] was 97%, the growth, % of control at 10 µM [6] was 116% and the Activity (Malme-3M) was 127.16%.
